The record followed here is article PMC7497807 (Blood cancer discovery, 2020).

This experiment deals with T1, MBP-ENL (Homo sapiens, UniProt Q03111).
T1 sequence (Q03111 1-559): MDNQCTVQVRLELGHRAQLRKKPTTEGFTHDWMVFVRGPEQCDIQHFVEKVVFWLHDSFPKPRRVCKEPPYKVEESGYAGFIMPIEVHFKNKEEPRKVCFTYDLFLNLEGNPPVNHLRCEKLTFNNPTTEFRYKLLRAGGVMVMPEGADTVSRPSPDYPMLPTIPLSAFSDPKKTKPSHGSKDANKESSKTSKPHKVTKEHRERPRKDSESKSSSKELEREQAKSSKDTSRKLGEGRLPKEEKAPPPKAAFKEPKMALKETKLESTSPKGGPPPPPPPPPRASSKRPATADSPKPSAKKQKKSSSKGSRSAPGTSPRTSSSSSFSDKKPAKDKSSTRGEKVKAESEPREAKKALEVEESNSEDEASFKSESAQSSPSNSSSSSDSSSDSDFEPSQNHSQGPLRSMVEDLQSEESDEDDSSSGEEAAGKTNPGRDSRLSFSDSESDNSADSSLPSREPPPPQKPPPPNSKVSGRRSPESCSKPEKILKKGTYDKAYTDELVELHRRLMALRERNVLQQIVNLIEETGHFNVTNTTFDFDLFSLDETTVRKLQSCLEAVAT
Nature of the experiment: FA binding of fluorescein-labeled peptides to MBP-ENL. Conditions: fluorescence anisotropy, fluorescein-labeled peptide, MBP-ENL versus MBP-AF9. Summed up: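 Fluorescence anisotropy titrations of fluoresceinated peptides spanning the AF9-binding motif of each binding partner, run with MBP-ENL and, in parallel, MBP-AF9. A KD was obtained for each protein–peptide pair, and the fold change was taken as AF9 KD/ENL KD. Each measurement was run in three replicates, with error given as SEM.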
In general terms: Fluorescence polarisation rises when a labelled molecule tumbles more slowly, as on binding a larger partner.

No end group written: not given here.

Turning to “FITC-CBX8: fluorescein-labeled CBX8 peptide (AQGGRPSLIARIPVARILGDPEEE; also: fluorescein-labeled, attachment not given here)”, the “affinity for ENL compared with affinity for AF9 (in words)” value is “substantial enhancement in binding”.
